High-throughput results deposited in PubChem BioAssay by several laboratories.
Sampled rows, rich in hits. Any-hit rate of the full collection: about 4.8%.
SKKanGAS inh: S. pyogenes SKKanGAS growth inhibitors in kanamycin, primary screen, streptokinase expression inhibitor project, SKKanGAS strain, BacTiter-Glo luminescence. 6 h. inhibition, % at 7.5 µM. 300,000 compounds, 1.3% hits. AID 1662, 2009;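 active = mean replicate score, as percent of positive control median, at least 50; inconclusive = mean below 50 but one replicate at or above 50; inactive = mean and every replicate below 50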;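 also: strain carries kanamycin resistance gene driven by streptokinase promoter and grows in 40 µg/ml kanamycin; loss of luminescence reflects streptokinase promoter inhibition or plain growth inhibition; 0% = median of DMSO wells and 100% = positive control at its reference dose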
UPR CHOP act: activators of apoptotic CHOP UPR arm, primary screen, cell-based, CHO-CHOP luciferase reporter, luminescence, uHTS | UPR activation; percent of tunicamycin response over DMSO baseline | activation, % at 10 µM | AID 449763, 2010 | 330,000 compounds, 0.34% hits;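 active = at 10 µM dose, activation of 40% or more, normalized to positive control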;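 also: 100% = tunicamycin at 10 µg/mL and 0% = DMSO alone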
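Evaluation: % reporter activation, DMSO baseline versus tunicamycin full activation; System: CHO-CHOP luciferase reporter cell line; Input: 500 cells/well; Incubation: 6 h compound treatment, 37 °C; Measured by: Steady-Glo luciferase luminescence; Dosing: one dose, 10 µM in 0.5% DMSO; Buffer or medium: F12 medium, 10% FBS; Benchmarks: positive tunicamycin 10 µg/mL, negative DMSO alone.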
Mdm2 MdmX PPI: inhibitors of human Mdm2-MdmX association, primary screen, cell-based, luminescence, split luciferase, SaOS-2, uHTS | Protein Mdm4 (Homo sapiens) + E3 ubiquitin-protein ligase Mdm2 (Homo sapiens), … | SaOS-2 split-luciferase Mdm2/MdmX complementation | inhibition, % at 8 µM | 330,000 compounds, 3% hits | AID 485346, 2010;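 active = inhibition of at least 50% at 8 µM in the primary screen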
Target sequence (O15151 whole entry, looked up): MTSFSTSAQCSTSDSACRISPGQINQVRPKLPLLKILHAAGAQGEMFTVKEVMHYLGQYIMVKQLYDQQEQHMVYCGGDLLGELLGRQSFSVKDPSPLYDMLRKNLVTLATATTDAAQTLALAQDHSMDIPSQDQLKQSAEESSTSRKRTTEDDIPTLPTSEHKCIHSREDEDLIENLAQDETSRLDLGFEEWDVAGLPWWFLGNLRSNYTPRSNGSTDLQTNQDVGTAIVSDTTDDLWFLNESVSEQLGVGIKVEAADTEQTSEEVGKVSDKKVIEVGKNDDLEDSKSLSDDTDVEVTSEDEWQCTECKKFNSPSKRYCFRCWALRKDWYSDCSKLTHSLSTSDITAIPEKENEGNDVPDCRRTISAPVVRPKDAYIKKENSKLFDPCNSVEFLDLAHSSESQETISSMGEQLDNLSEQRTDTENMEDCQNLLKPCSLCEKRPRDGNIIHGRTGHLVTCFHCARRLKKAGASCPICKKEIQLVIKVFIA
Target sequence (Q00987 whole entry, looked up): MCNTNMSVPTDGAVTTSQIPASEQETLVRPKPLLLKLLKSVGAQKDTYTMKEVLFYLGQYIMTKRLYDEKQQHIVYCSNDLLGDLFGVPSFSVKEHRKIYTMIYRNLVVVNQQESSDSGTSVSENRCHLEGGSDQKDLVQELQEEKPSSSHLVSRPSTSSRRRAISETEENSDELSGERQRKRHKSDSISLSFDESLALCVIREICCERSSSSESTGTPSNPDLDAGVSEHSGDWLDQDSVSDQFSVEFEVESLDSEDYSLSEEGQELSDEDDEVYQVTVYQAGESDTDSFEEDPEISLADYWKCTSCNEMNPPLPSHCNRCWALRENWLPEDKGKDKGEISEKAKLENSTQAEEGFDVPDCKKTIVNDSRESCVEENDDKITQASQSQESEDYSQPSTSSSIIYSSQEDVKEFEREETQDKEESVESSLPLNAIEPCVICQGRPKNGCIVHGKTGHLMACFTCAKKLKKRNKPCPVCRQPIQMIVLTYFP
XBP1 UPR activ: activators of adaptive XBP1 UPR arm, primary screen, cell-based, CHO-XBP1 luciferase reporter, luminescence, uHTS; 330,000 compounds, 0.33% hits; activation, % at 20 µM; IRE1-XBP1 UPR activation; percent of tunicamycin response, DMSO as zero;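 active = versus positive control, 20 µM dose yields 30% or more activation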;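 also: 100% = tunicamycin at 10 µg/mL and 0% = DMSO only wells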
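Material: CHO cell line with stable XBP1 luciferase reporter; buffer or medium: F12 medium containing 10% fetal bovine serum; compound: single point, 20 µM final compound, 1% DMSO; incubation: 6 h treatment, 37 °C; measured by: glow luminescence from Steady-Glo reagent; evaluation: activation, % of tunicamycin; control set: tunicamycin high, DMSO low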
Beta apoptosis: inhibitors of cytokine-induced beta cell apoptosis, primary screen, luminescence. INS-1E cytokine-induced death, ATP luminescence, 48 h; percent of positive-control rescue, neutral wells zero. 300,000 compounds, 0.8% hits. AID 435005, 2010. protection from apoptosis, % (test concentration not listed);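 active = Every replicate reaches about 75%, or at least half do and their mean reaches it too, limit read from the data; inconclusive = At least half of replicates reach the limit but their mean does not; inactive = Under half of replicates reach the limit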;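 also: 0% = cytokine-treated negative control wells and 100% = positive control rescue; higher means more ATP so stronger rescue from cytokine killing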
CSC inhib: cancer stem cell viability inhibitors, primary screen, luminescence | cancer stem cell-like cells viability | inhibition, % at 7.5 µM | 300,000 compounds, 1.1% hits; in the data active = inhibition above about 75%; inconclusive = no clear call, values can overlap the other calls; tested in HMLE shEcad cells
Mdm2-MdmX conf: Mdm2-MdmX complex disruptors, retested hits, confirmation, luminescence, single concentration. 10,000 compounds, 55% hits. AID 489028, 2010. Mdm2-MdmX binding, luminescent assay. shares compounds with Mdm2 MdmX PPI. inhibition, % at 8 µM; in the data active = inhibition above about 40%
Full FLuc ctr: full-length luciferase signal inhibition, confirmation, counter-screen for Mdm2/MdmX interaction inhibitor project, cell-based, single concentration, SaOS-2. shares compounds with Mdm2 MdmX PPI. SaOS-2 full-length luciferase counterscreen, luminescence. inhibition, % at 8 µM. 6,200 compounds, 77% hits. AID 504607, 2011;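 active = mean inhibition at 8 µM reaching about 37%, which flags the compound as non-specific, limit read from the data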;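 also: p53-null SaOS-2 cells with luciferase driven by a doxycycline-inducible promoter; compound on cells about two nights before reading with doxycycline added after day one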
* = called active by the depositor; ? = inconclusive; · = not tested or not shown.

SMILES	SKKanGAS inh	UPR CHOP act	Mdm2 MdmX PPI	XBP1 UPR activ	Beta apoptosis	CSC inhib	Mdm2-MdmX conf	Full FLuc ctr
CC(C)(C)/C(COc1ccccc1[N+](=O)[O-])=N/O	3	0	18	-2	-5	·	·	·
CC(C)(C)c1cc(C(=O)Nc2ccc(F)cc2)n(Cc2ccc(F)cc2)n1	?	1	44	0	8	41	·	·
O=C(Cc1ccccc1)N/N=C/c1cc(Br)cc(Cl)c1O	97*	0	59*	0	·	20	68*	29
CSC(=S)NCc1cccnc1	-10	-3	79*	0	9	35	73*	39*
C/C(=N\Nc1cc(N2CCOCC2)ncn1)c1cccc([N+](=O)[O-])c1	-3	-3	60*	-3	-24	·	21	·
c1ccc2c(c1)CCN(c1nc3cc4c(cc3s1)OCCO4)C2	18	-7	81*	-5	14	·	77*	93*
CC(=O)c1ccc(OCCCC(=O)Nc2cccc(S(=O)(=O)N3CCCCC3)c2)cc1	·	-2	26	-4	3	·	·	·
N#C/C(=C/c1ccc(N2CCCCC2)o1)c1cccc(F)c1	-29	20	-20	6	·	11	·	·
COc1ccc(C(=O)Nc2nc3c(s2)CCCC3)cc1S(=O)(=O)N1CCCc2ccccc21	28	23	91*	-1	37	·	90*	23
CCN(CC)CCCCN1c2ccccc2Sc2ccccc21	4	0	59*	4	0	-6	16	·
CCOC(=O)N1CCN(S(=O)(=O)c2ccc(C(=O)N(CCN(C)C)c3nc4ccc(Cl)cc4s3)cc2)CC1	13	2	-10	0	2	7	·	·
COc1ccc(/C=N\NC(=O)c2ccccc2OC)cc1COc1c(F)c(F)c(F)c(F)c1F	39	-1	5	-2	0	11	·	·
CCN(c1ccccc1)S(=O)(=O)c1ccc(C(=O)N(CCN(C)C)c2nc3c(F)cc(F)cc3s2)cc1	0	1	32	-3	0	-7	·	·
CCCN(CCC)CCCNC(=S)Nc1ccc2nc(N3CCN(CC)CC3)cc(C)c2c1	-5	-1	53*	-3	-8	9	30	·
Cn1c(=O)c2sccc2n2c(CCCC(=O)NCc3ccc(F)cc3)nnc12	0	1	7	9	4	-13	·	·
O=C(NC1=C(NC2CCS(=O)(=O)C2)C(=O)c2ccccc2C1=O)c1ccccc1 (stereo unspecified)	26	3	90*	12	41	45	60*	49*
CCc1cc2c(COC(=O)CCNS(=O)(=O)c3cccc(C(F)(F)F)c3)cc(=O)oc2cc1O	·	1	83*	13	3	30	-12	·
Cc1ccc(N/C(N)=N/c2nc(C)cc(N3CCCCC3)n2)c(C)c1	-8	5	78*	3	111*	7	40*	67*
C(=N\Nc1nc2ccccc2[nH]1)/c1ccccc1	15	4	-37	2	12	-4	·	·
COc1ccc(C2=NNC(=Nc3cc(S(=O)(=O)N(C)C)ccc3C)SC2)c(OC)c1	3	0	67*	1	103*	1	50*	54*
CCc1nnc(NC(=O)c2ccc3ccccc3n2)s1	8	3	-76	1	3	4	·	·
CCc1nnc2n1N=C(c1ccccc1)CS2	1	4	-20	0	-4	-7	·	·
O=C1OC(Nc2nc(-c3ccc(F)cc3)cs2)c2ccccc21 (stereo unspecified)	0	1	63*	-12	21	42	23	·
CCOc1ccc(Nc2nc(N)nc(CCl)n2)cc1	0	26	98*	-2	41	-2	98*	57*
COc1ccc(-c2c3c(nc4sc5c(=O)[nH]c(C)nc5c24)CCC3)cc1	5	3	67*	12	28	-1	12	·
SMILES	SKKanGAS inh	UPR CHOP act	Mdm2 MdmX PPI	XBP1 UPR activ	Beta apoptosis	CSC inhib	Mdm2-MdmX conf	Full FLuc ctr
COc1ccc2[nH]c(=O)c(CN(CC3CCCO3)S(=O)(=O)c3ccccc3F)cc2c1 (stereo unspecified)	-2	2	14	-1	3	-7	·	·
CCN1CCN(c2ccc(S(=O)(=O)N3CCCCC3)cc2NC(=O)c2sccc2C)CC1	1	-1	5	-4	0	-4	·	·
COC(=O)c1cccc(C23CC4(C2)[C@H](CN(Cc2ccc(C(F)(F)F)cc2)[C@@H]4c2ccccc2)C3c2ccc(C(F)(F)F)cc2)c1 (stereo partly specified)	7	4	73*	1	33	17	59*	24
COC(=O)c1[nH]c2ccc(C)cc2c1NC(=O)C(C)N1CCN(C2CCCCC2)CC1 (stereo unspecified)	11	-2	53*	-3	-5	-10	31	·
COC(=O)c1ccc(C)c(NC(=O)c2ccc(CN3CCc4ccccc4C3)cc2)c1	2	0	30	-2	-5	4	·	·
Cc1cc(NC(=O)c2cc(-c3ccccc3C)nc3ccccc23)no1	14	0	21	-1	0	1	·	·
CC(C)N(C(=O)CSc1nc2ccccc2n1Cc1ccccc1)C(C)C	4	0	21	2	1	0	·	·
Cc1ccc(-c2nc3ncccc3o2)cc1NC(=O)Cc1ccc(Cl)cc1	-1	-1	93*	0	6	·	26	·
Cc1cccc(NC(=O)C(C)SCc2nc3sc4c(c3c(=O)[nH]2)CCCC4)n1 (stereo unspecified)	5	0	11	-1	2	5	·	·
